Screening results: PubChem, several laboratories
Compounds with a hit are over-represented: about 1.9% of the library has one in this group of screens.
procasp7 counter: activates human procaspase-7, counter-screen for procaspase-3 activators; recombinant procaspase-7, Ac-DEVD-pNA absorbance 405 nm; D23A/D198A/D206A triple mutant, cannot self-cleave; scale: DMSO 0, 5 µM enzyme 100; activation, % at 8.5 µM; actives 0.093% (n = 330,000); AID 463210;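 active means percent activation above the screen-wide mean plus 3 SD, cut at about 25% in these data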
Target sequence (P55210 whole entry D23A/D198A/D206A): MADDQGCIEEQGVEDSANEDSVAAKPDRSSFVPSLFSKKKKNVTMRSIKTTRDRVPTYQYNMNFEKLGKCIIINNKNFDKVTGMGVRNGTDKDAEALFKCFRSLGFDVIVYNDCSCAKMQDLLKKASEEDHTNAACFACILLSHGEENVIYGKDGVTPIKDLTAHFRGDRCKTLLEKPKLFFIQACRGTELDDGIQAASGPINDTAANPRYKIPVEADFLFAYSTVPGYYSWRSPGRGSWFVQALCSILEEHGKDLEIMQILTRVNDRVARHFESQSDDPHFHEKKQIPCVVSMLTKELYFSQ
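Material: Procaspase-7 triple mutant (PC-7 D3A) | Quantity: 2 µM procaspase-7 mutant as dispensed | Reagent: DEVD-pNA substrate | Times: 1 h preincubation, 2 h reaction | Technique: 405 nm absorbance of p-nitroaniline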
Neddyl block: inhibitors of human cullin neddylation. P61081+Q13564. TR-FRET cullin neddylation, biochemical. inhibition, % at 25 µM. actives 0.58% (n = 360,000). AID 651699; in the data active means inhibition above about 36%
Calb FLC: C. albicans growth modulation with fluconazole | C. albicans CaCi-2 + fluconazole, Alamar Blue growth, 48 h | growth inhibition, % (test concentration not listed) | actives 0.57% (n = 300,000) | AID 1979;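 active means growth inhibition above about 58% in most replicates, limit read from the data, passing the limit was not always enough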;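 further: all wells also contain fluconazole at 8 µg/ml as a sub-toxic cotreatment; 0% = median of DMSO wells and 100% = median of geldanamycin control wells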
FXN GAA850 act: activators of GAA850 frataxin (FXN) promoter. activation, % at 6 µM. HEK293 lucGAA850 FXN promoter luciferase reporter, 24 h; percent of 10 µM SAHA response. actives 0.56% (n = 360,000). AID 540364;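 active means activation above the average of all compounds screened plus 3 SD, cutoff fixed separately per campaign, cut at about 7.5% in these data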;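 further: 0% = DMSO wells and 100% = 10 µM SAHA wells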
procasp3 activ: activators of human procaspase-3. AID 463141. actives 0.11% (n = 330,000). recombinant procaspase-3 D3A, Ac-DEVD-pNA absorbance 405 nm. activation, % at 8.5 µM;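 active means activation above the mean of all tested compounds plus 3 SD, cut at about 21% in these data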;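 further: 0% = DMSO alone and 100% = DMSO wells spiked with extra 5 µM PC-3 D3A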
Target sequence (P42574 whole entry D9A/D28A/D175A): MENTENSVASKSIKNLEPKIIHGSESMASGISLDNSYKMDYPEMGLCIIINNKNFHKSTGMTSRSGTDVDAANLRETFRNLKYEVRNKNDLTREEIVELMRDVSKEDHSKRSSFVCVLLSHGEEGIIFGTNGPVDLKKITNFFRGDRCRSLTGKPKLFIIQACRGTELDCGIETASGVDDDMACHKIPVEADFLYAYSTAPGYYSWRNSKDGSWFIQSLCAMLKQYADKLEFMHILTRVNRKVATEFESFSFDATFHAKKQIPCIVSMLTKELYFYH
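material = Procaspase-3 D3A mutant | probe or stimulus = Ac-DEVD-pNA | compound = single dose, 8.5 µM nominal compound, 0.8% DMSO | timing = 1 h preincubation, 2 h reaction | measured by = 405 nm absorbance of p-nitroaniline, reads at 0 and 120 min | benchmarks = DMSO-only low control, 5 µM PC-3 D3A high control | repeats = singlicate, each compound tested once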
HIF activator: HIF pathway transcriptional activation; U2OS HRE-luciferase reporter, luminescence; normalized: DMSO 0%, desferrioxamine 100%; activation, % at 7.5 µM (by protocol); actives 0.32% (n = 300,000);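 active means mean activation of at least 10% of the iron chelator positive control signal, with at least half of replicates also reaching 10%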
GAA30 FXN cntr: GAA30 FXN promoter activation counter-screen; shares compounds with FXN GAA850 act; HEK293 lucGAA30 FXN promoter luciferase, 24 h; DMSO = 0%, 5 µM ipriflavone = 100%; activation, % at 6 µM; actives 66% (n = 1,900); AID 588350;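 active means mean activation above the mean of solvent-only control wells plus 3 SD, cut at about 22% in these data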;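 further: counterscreen of GAA850 promoter hits where activity marks nonselective or luminescence artifacts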
FXN GAA850 conf: confirmation of GAA850 frataxin (FXN) promoter activators. shares compounds with FXN GAA850 act. HEK293 lucGAA850 FXN promoter luciferase reporter, 24 h; 100% = activation by SAHA. activation, % at 6 µM. actives 86% (n = 1,900). AID 588351;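 active means mean activation above a set limit taken from the primary screen, cut at about 8% in these data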;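 further: 0% = DMSO wells and 100% = 10 µM SAHA wells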
The depositor's hits bear a star; . = no result shown.

SMILES	procasp7 counter	Neddyl block	Calb FLC	FXN GAA850 act	procasp3 activ	HIF activator	GAA30 FXN cntr	FXN GAA850 conf
Cc1cccc(-c2nc(CN3CCCC(C(=O)NC4CCCC4)C3)c(C)o2)c1 (stereo not drawn)	14.0	7.6	21.0	8.0*	1.3	0.3	10.2	5.9
O=C(c1ccco1)N1CCN(C(=O)c2ccc(-c3ccccc3Cl)o2)CC1	2.9	-24.4	.	7.6*	-0.9	.	88.1*	30.4*
CC1(C)Cc2c(sc(NC(=O)c3ccccc3)c2C(=O)O)CO1	-9.3	16.5	-5.2	2.3	-6.4	0.8	.	.
COc1ccc(Nc2nc(N)c([N+](=O)[O-])c(N3CCCC3)n2)cc1	-13.7	-11.5	11.4	-0.2	5.0	4.0	.	.
O=C(c1cc2cc(Cl)ccc2oc1=O)N1CCOCC1	-8.1	0.2	-32.6	-1.9	6.4	0.6	.	.
NC(=S)Nc1nccc(-c2cccs2)n1	-12.0	-21.5	5.0	8.3*	4.0	3.1	94.2*	37.1*
CC1CN(c2cc(=O)n(-c3ccccc3)c(=O)[nH]2)CC(C)O1 (stereo not drawn)	-4.8	11.3	-4.2	8.1*	2.1	-0.2	16.5	6.4
CC(Oc1ccc2c(-c3ccccc3)cc(=O)oc2c1)C(=O)NC(Cc1c[nH]c2ccc(O)cc12)C(=O)O (stereo not drawn)	3.1	-14.1	1.8	-1.4	6.6	-0.1	.	.
CCc1ccc(N2CC(C)Cn3c2nc2c3c(=O)[nH]c(=O)n2C)cc1 (stereo not drawn)	-6.3	6.5	-0.1	3.2	2.0	-10.3	.	.
c1ccc(C2=Nn3c(nnc3-c3cc(-c4ccccc4)n[nH]3)SC2)cc1	-10.7	-14.5	-0.7	8.3*	-2.4	0.5	41.4*	23.3*
COc1ccc(-c2cc(C(=O)NCC3CCCO3)c3cc(C)ccc3n2)cc1 (stereo not drawn)	7.3	.	10.9	7.6*	4.5	1.4	67.6*	22.4*
O=C(NCCN1CCOCC1)NC1(C(F)(F)F)Oc2ccc(Cl)cc2O1 (stereo not drawn)	-1.8	8.2	9.2	14.7*	-3.9	2.8	36.0*	20.2*
Cc1cccc2c(=O)n(C(=O)c3ccccc3)c(N)nc12	.	6.2	.	-0.6	.	.	.	.
Cc1cccc(N2CCN(c3ccc(N4C(=O)CCCC4=O)cc3[N+](=O)[O-])CC2)c1C	1.0	-6.5	3.2	0.2	8.8	0.4	.	.
CCOC(=O)c1sc(N/N=C/c2ccccc2)nc1C	-14.9	34.3	-11.0	7.6*	-15.2	3.7	134.2*	39.9*
Brc1ccc2[nH]c3c(c2c1)CCC3	-0.1	-0.7	0.8	0.0	-7.4	0.0	.	.
COc1ccc(S(=O)(=O)N2CCCCC2)cc1NC(=O)Cc1sc(C)nc1-c1ccc(F)cc1	9.5	33.9	-8.1	12.9*	-6.2	0.1	22.3*	10.7*
COCCN(CCOC)Cc1cc(=O)oc2cc(C)c(C)cc12	.	16.6	.	.	.	.	.	.
CCOC(=O)C(NC(=O)c1ccccc1)(N1CCOCC1)C(F)(F)F (stereo not drawn)	-7.2	13.0	19.8	-3.0	1.6	0.8	.	.
O=C(c1ccc(-c2ccc(Cl)cc2Cl)o1)N1CCOCC1	0.0	-17.6	28.9	9.1*	-2.1	3.2	114.3*	46.4*
COc1cc2c(cc1OC)-c1cc(N3CCCc4ccccc43)nc(=O)n1CC2	-0.7	16.4	-6.1	10.4*	-12.8	-0.3	21.7	15.6*
CCN(CC)c1ccc(S(=O)(=O)N2CCCCC2)cc1NC(=O)CN1C(=O)NC2(CCCC2)C1=O	-0.3	4.2	-4.2	9.0*	-3.4	-0.3	20.9	10.4*
O=C(Oc1ccccc1/C=C\C(=O)c1cc2ccccc2o1)c1cccc(F)c1	-2.4	-51.4	1.9	8.9*	-4.1	5.3	40.3*	20.0*
COc1ncnc2c1ncn2CCCN(C)Cc1ccco1	.	-0.4	.	0.2	.	.	.	.
O=C(CC(=O)N1CCOCC1)N1CCOCC1	.	-6.5	.	-2.4	.	.	.	.
SMILES	procasp7 counter	Neddyl block	Calb FLC	FXN GAA850 act	procasp3 activ	HIF activator	GAA30 FXN cntr	FXN GAA850 conf
Fc1ccc(Nc2nc(-c3ccncc3)cs2)cc1	-8.2	-23.1	-9.4	7.9*	-4.9	4.6	88.7*	32.8*
C/C(CC(=O)NCc1ccccc1Cl)=N/NC(=O)c1ccccn1	3.9	4.0	-2.6	8.2*	-2.1	2.7	49.6*	13.7*
COc1c(F)c(F)c(C(=O)Nc2ccccc2N2CCN(C(=O)C(C)C)CC2)c(F)c1F	14.1	-0.1	13.9	10.5*	-5.9	-0.4	7.8	3.1
COc1cc2ccccc2cc1C(=O)Nc1cc(C)ccn1	0.6	22.3	-7.7	8.4*	9.3	2.9	122.9*	39.3*
O=C(C1CCN(S(=O)(=O)c2ccccc2F)CC1)N1CCN(Cc2ccc3c(c2)OCO3)CC1	5.4	12.1	.	0.4	7.8	.	.	.
CCOc1ccc(Nc2ncnc3c2cnn3-c2ccccc2)cc1	9.4	.	-9.8	12.8*	8.0	0.5	67.3*	21.5*
O=C(/C=C/c1ccccc1)CC(=O)c1ccccc1O	9.2	35.8	3.5	8.9*	-5.9	3.5	72.4*	29.1*
C[C@H]1CNC(=O)c2c(C(=O)NC3CCN(C(=O)OC(C)(C)C)CC3)ncn21	.	5.0	.	.	.	.	.	.
CCN(CC)S(=O)(=O)c1cccc(C(=O)N/N=C/c2ccc(O)c(O)c2O)c1	-33.5	-15.8	.	1.9	-22.4	.	.	.
CCOC(=O)C1=C(C)NC2=C(C(=O)CCC2)C1c1cccs1 (stereo not drawn)	0.0	25.4	-5.3	-0.8	-12.1	-0.1	.	.
COC(=O)c1ccc(C(=O)OC)c(NC(=O)Oc2ccccc2)c1	3.0	24.3	0.6	2.6	-0.1	0.1	.	.
O=C(N/N=C/c1ccccn1)c1ccc(Cl)cc1	14.9	-5.2	2.2	11.8*	-5.2	11.7*	-76.6	-20.4
O=C(C[n+]1ccc2ccccc2c1)c1ccc(NC(=O)c2ccccc2)cc1	-6.0	-42.5	-36.8	0.7	2.4	0.7	.	.
O=C1NC[C@@H](CCCCN2C[C@H](Cc3ccccc3)N(CCC3CCCCC3)C(=O)C2=O)N(CC2CCCCC2)C1=O	.	-2.1	.	.	.	.	.	.
CCNc1nc(NCC)nc(N/N=C/c2ccc(N(C)C)cc2)n1	3.1	.	-2.1	-2.6	-0.6	0.0	.	.
CCOC(=O)c1cnc(Nc2nc3ccccc3o2)nc1CSC(=S)N(CC)CC	0.6	8.8	3.8	11.0*	2.6	1.6	40.6*	24.7*
